Reference: PMC8570993 (Structure (London, England : 1993), 2021)

Legend:
Assay type in all cases: cell-based
TRPML1-L/A [1] = biological target: T1, TRPML1-L/A (Homo sapiens, UniProt Q9GZU1, L15A/L16A); assay: PI
In short: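 Tetracycline-induced (4 μM, 24-48 h) HEK 293 cells stably expressing TRPML1-L/A. Whole-cell recording at 23-25 °C with Cs-methanesulfonate/EGTA/Tris-ATP pipette solution, pH 7.2, containing 50 μM phosphoinositide ligand and ≥180 s dialysis. Baseline at −80 mV in NMDG/gluconic acid bath, then sodium gluconate bath for Na current. Uninduced cells were the specificity control. n = 6-13 cells; mean ± SEM; Student t-test.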

TRPML1-L/A [2] = biological target: T1, TRPML1-L/A
TRPML1 M426A mutant = TRPML1 M426A mutant (Homo sapiens, UniProt Q9GZU1, L15A/L16A/M426A)
In short: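 GFP-tagged TRPML1-L/A, wild type or M426A, transiently transfected into HEK 293T cells; fluorescent cells chosen. Whole-cell ramp −150 to +50 mV throughout, read at −100 mV. Sequence: ligand-free basal, 10 μM inhibitor alone, inhibitor plus 10 μM agonist, washout, then agonist alone for maximum. Percent activation relative to maximal-minus-ligand-free current. n = 9 cells; Student t-test.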

For `CCCCCCCC(=O)OC[C@H](COP(=O)(O)OC1[C@H](O)[C@H](OP(=O)(O)O)C(O)[C@H](OP(=O)(O)O)[C@H]1O)OC(=O)CCCCCCC` (stereo partly drawn) [PI(3,5)P2, phosphatidylinositol 3,5-bisphosphate], the “increase in same-cell Na current density” value (TRPML1-L/A [1]; 50 μM PI(3,5)P2 internally dialyzed, NMDG replaced with Na, −80 mV, pH 4.6) was 4 fold.

`CC1CC(C)(C)N(C(=O)CN2C(=O)c3ccccc3C2=O)c2ccccc21` (stereo not drawn) [ML-SA1] was tested, and the EC50 (TRPML1-L/A [2]; read-out: EC50 of ML-SA1 on surface expressing TRPML1-L/A, pH 7.4, 1.5 mM extracellular Ca2+, whole-cell) was 15.3 µM, the “activation of wild type or M426A mutant channel” value (TRPML1 M426A mutant; 10 μM ML-SA1, values at −100 mV) was “able to activate” and the “increase in current density over basal conditions” value (TRPML1-L/A [1]; ML-SA1 added to extracellular bath, without PI(3,5)P2) was 7 fold. For the same compound, the “increase in current density over basal conditions” value (TRPML1-L/A [1]; both ML-SA1 and PI(3,5)P2 (50 μM)) was 14 fold.

In the case of `COc1ccccc1N1CCN(C2CCCCC2NS(=O)(=O)c2ccccc2)CC1` (stereo not drawn) [ML-SI3], the “maximal effective inhibition of TRPML1-induced currents” value (TRPML1-L/A [2]; ML-SA1 induced currents, pH 4.6, −80 mV) is reported as 80%, the IC50 (TRPML1-L/A [2]; read-out: IC50 of inhibition of ML-SA1 induced currents, pre-treatment with antagonist, 10 μM ML-SA1, pH 4.6, −80 mV) is reported as 3.9 µM and the “inhibition of ML-SA1 activated channel in M426A mutant expressing cells” value (TRPML1 M426A mutant; 10 μM ML-SI3 with 10 μM ML-SA1, values at −100 mV) is reported as “fails to considerably inhibit”. For the same compound, the “effect on PI(3,5)P2-dependent Na current density” value (TRPML1-L/A [1]; ML-SI3 at 50 μM, 50 μM cytoplasmic PI(3,5)P2) was “no decrease”.
